Measurements collected from several papers.
Lines come from different studies, so protocols differ.
Target: Receptor tyrosine-protein kinase erbB-4 (ERBB4, Homo sapiens, UniProt Q15303)

Structure (SMILES)	test	conditions	endpoint	value
CO[C@@H](C)c1c(Nc2ccc([C@H](N(C)C(=O)C3CCS(=O)(=O)CC3)C(F)(F)F)cc2)cnc2cc(Cl)nn12	cell-free assay, competition with immobilised ligand	1 µM	remaining binding	84%
CC(C)(C)c1nc(-c2cccc(NS(=O)(=O)c3c(F)cccc3F)c2F)c(-c2ccnc(N)n2)s1	enzyme activity, inhibitor, radiometric	1 µM	remaining activity	91%
COc1cc2ncnc(Nc3ccc(F)c(Cl)c3)c2cc1OCCCN1CCOCC1	cell-free assay	0.5 µM	remaining signal	24.2%
NS(=O)(=O)c1cc(NC(=O)C2(c3ccccc3Cl)CC2)ccc1Oc1cccc(Cl)c1	cell-free assay, competition with immobilised ligand	1 µM	remaining binding	75%
Cc1cc(NC(=O)c2cccc3cc(-c4cccc5[nH]nc(N)c45)ccc23)ccc1F	enzyme activity, inhibitor	0.1 µM	activity vs control	102%
CN(C(=O)c1ccccc1)c1cc(N(C)c2ccc3c(c2)CCc2ccc(C(=O)NCCN4CCOCC4)cc2C3=O)ccc1F	cell-free assay, competition with immobilised ligand	1 µM	remaining binding	90%
FC(F)c1nc2ccccc2n1-c1nc(N2CCOCC2)nc(N2CCOCC2)n1	enzyme activity, inhibitor	10 µM	remaining activity	103%
O=C1Nc2ccc(Cl)cc2C1=Cc1cc(Cl)c(O)c(Cl)c1	cell-free assay	0.5 µM	remaining signal	94.2%
CN1CC(Oc2cnc(C#N)cc2-c2ccn3nc(NC(=O)C4CC4)cc3c2)C1	enzyme activity, inhibitor	1 µM	inhibition	-2%
Nc1ncnc2occ(-c3ccc(NC(=O)Nc4cc(C(F)(F)F)ccc4F)cc3)c12	cell-free assay, inhibitor	20 µM	remaining signal	57%
Cc1sc(C(=O)NC2COC2)cc1-n1cc(NC(=O)Nc2c(F)cccc2Cl)cn1	enzyme activity, inhibitor	10 µM	remaining activity	95%
Cc1cc(-n2nc(Cc3cc(F)cc(C(F)(F)F)c3)nc2C)ccc1C(N)=O	cell-free assay, competition with immobilised ligand	1 µM	remaining binding	67%
Cc1ccc(Nc2nccc(N(C)c3ccc4c(C)n(C)nc4c3)n2)cc1S(N)(=O)=O	enzyme activity, inhibitor	10 µM	inhibition	36%
CS(=O)(=O)CCNCc1ccc(-c2ccc3ncnc(Nc4ccc(OCc5cccc(F)c5)c(Cl)c4)c3c2)o1	cell-free assay	0.5 µM	remaining signal	11.2%
Cc1nc(N2CC[C@@H](O)C2)ncc1-c1cc(C(F)(F)F)cc2[nH]ncc12	binding, competition with immobilised ligand	1 µM	remaining binding	87%
COc1cc2ncnc(Nc3ccc(Oc4ccccc4)c(C)c3C)c2cc1OC	enzyme activity, inhibitor	1 µM	inhibition	89%
CNCc1ccccc1-c1csc([C@H](C)Nc2nc(C)nc3cc(OC)c(OC)cc23)c1	cell-free assay, competition with immobilised ligand	1 µM	remaining binding	100%
O=C(CSc1nc2nccnc2c(=O)n1CCc1ccccc1)Nc1nccs1	enzyme activity, inhibitor	10 µM	inhibition	-4%
